In the library only some 1.8% were active in any assay of this set; here they are far more common.
SUMO HTRF inh = inhibitors of in vitro SUMOylation cascade, primary screen, biochemical, HTRF, uHTS; HTRF SUMOylation assay, SAE1/SAE2 + UBC9; 290,000 compounds, 0.36% hits; AID 2006, 2009; inhibition, % at 35 µM; in the data active = inhibition above about 50%, passing the limit was not always enough; inconclusive = no clear call, values can overlap the other calls
Target sequence (P63279 whole entry, looked up): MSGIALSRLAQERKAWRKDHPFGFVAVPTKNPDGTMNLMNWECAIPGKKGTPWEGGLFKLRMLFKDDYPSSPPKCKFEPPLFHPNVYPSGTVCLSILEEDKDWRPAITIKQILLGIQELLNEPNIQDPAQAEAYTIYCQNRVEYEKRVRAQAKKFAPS
Rpn11 block = Rpn11 (PSMD14) deubiquitinase inhibitors, primary screen, biochemical, fluorescence polarization, uHTS | 26S proteasome non-ATPase regulatory subunit 14 (Homo sapiens), O00487 | human 26S proteasome, Ub4-pepOG fluorescence polarization; 20S core pre-blocked with epoxomicin | calls only at 20 µM | 360,000 compounds, 0.59% hits | AID 588493, 2011;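 active = inhibition at 20 µM, scaled to each plate's controls, above about 33%, limit read from the data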
SENP1 FRET inh = human SENP1 catalytic domain inhibitors, primary screen, biochemical, FRET, uHTS; Sentrin-specific protease 1 (Homo sapiens), Q9P0U3; 360,000 compounds, 0.21% hits; recombinant SENP1 catalytic domain, CyPet-SUMO1-YPet FRET cleavage; inhibition, % at 10 µM; AID 624204, 2012;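 active = inhibition at least 30% at 10 µM, raw YFP signal under a set limit, fluorescence ratio 0.5 to 1.5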
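Controls: no-enzyme wells low, DMSO-plus-enzyme wells high control. Test system: human recombinant His6-tagged SENP1 catalytic domain enzyme. Reagent: SFCypet-SUMO1-SFYpet FRET protein substrate, 25 nM final. Doses: one dose per compound, 10 µM, 0.5% DMSO. Detection: FRET, CFP and YFP emission. Timing: 50 min reaction at room temperature.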
TPT1 inh = Candida albicans TPT1 enzyme inhibitors, primary screen, biochemical, fluorescence polarization | recombinant caTPT1, FP RNA substrate dephosphorylation | inhibition, % at 5 µM | 300,000 compounds, 0.81% hits | AID 1962, 2009;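 active = inhibition above the mean of all tested compounds plus 3 SD, set per screening campaign, cut at about 24% in these data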
HNF4A DNA FP = change in binding of human HNF4A to DNA, primary screen, biochemical, fluorescence polarization, FITC-DNA. Hepatocyte nuclear factor 4-alpha (Homo sapiens), P41235. 1 h. activity change, % at 10 µM. 360,000 compounds, 0.3% hits; in the data active = activity change above about 30%, passing the limit was not always enough
CSN inh = inhibitors of CSN-mediated cullin deneddylation, primary screen, biochemical, fluorescence polarization, uHTS; COP9 signalosome complex subunit 5 (Homo sapiens), Q92905; Purified CSN, SCF-Nedd8-OG deneddylation; inhibition, % at 12.5 µM; 360,000 compounds, 0.38% hits; AID 651999, 2013;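 active = pattern-corrected inhibition above about 35%, with an unprinted fluorescence ratio check between 0.5 and 1.5, limit read from the data, passing the limit was not always enough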
Target sequence (Q92905 whole entry, looked up, one chain of several): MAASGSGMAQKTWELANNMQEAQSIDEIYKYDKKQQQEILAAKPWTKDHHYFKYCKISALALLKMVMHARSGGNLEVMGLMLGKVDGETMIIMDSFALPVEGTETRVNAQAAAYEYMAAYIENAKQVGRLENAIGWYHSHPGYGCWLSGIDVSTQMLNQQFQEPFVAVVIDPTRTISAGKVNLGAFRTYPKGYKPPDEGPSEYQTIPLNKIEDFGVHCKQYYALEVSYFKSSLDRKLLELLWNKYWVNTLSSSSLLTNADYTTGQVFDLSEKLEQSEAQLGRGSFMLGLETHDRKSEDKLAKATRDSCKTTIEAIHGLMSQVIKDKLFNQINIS
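Assay system: HEK293T-derived human Csn5 enzyme; quantity: 0.24 nM enzyme; medium: Tris/NaCl/DTT buffer, pH 7.5; also added: substrate SCFSkp2-Nedd8OG, 10 nM; doses: 12.5 µM compound; schedule: 90 min reaction at room temperature; signal: FP; read-out: % inhibition of substrate cleavage by Csn5; benchmarks: substrate-only high control, full reaction low control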
Large screens that a line does not name were inactive.

Cc1ccc(NC(=O)CCC(=O)NNC(=O)C(C)(C)C)c(C)c1	none
O=C(Nc1ccc(-c2cc3ccccc3oc2=O)c(Cl)c1)c1cccnc1	CSN inh 38
CC1Cc2ccccc2N1S(=O)(=O)c1cccs1 (stereo not given)	HNF4A DNA FP 115, CSN inh 57 (not shown: Rpn11 block)
Cc1nc([N+](=O)[O-])cn1CC(=O)c1ccc(F)cc1	HNF4A DNA FP 77
CSC1=N/C(=C\c2ccc(Br)o2)C(=O)S1	CSN inh 43
COc1ccccc1NC(=O)N1CCc2c([nH]c3ccccc23)C1C(F)(F)F (stereo not given)	none
CCOC(=O)N1CCN(C(=O)/C(=C/c2cccc3ccccc23)NC(=O)c2ccc(OC)cc2)CC1	none
O=C(O)CCCCC1CCSS1 (stereo not given)	CSN inh 35 (no result: SUMO HTRF inh)
O=C1/C(=C/c2ccco2)Cc2ccccc21	none
Cc1cc(OCn2ccc(C(=O)O)n2)ccc1Cl	none
O=C(CCCN1C(=O)CCC1=O)Nc1cccc(C(F)(F)F)c1	none
C=CC(=O)Nc1cccc(Oc2ccnc(Nc3ccc(N4CCN(C)CC4)cc3)n2)c1	none (no result: SUMO HTRF inh, TPT1 inh)
Nc1cc2nc3ccccc3oc-2cc1=O	Rpn11 block active, SENP1 FRET inh 33
COc1ccc(-c2noc(CN(C)C(=O)CCN3C(=O)[C@H]4CC=CC[C@H]4C3=O)n2)cc1	none
O=C1CC(c2ccco2)CC(O)=C1C=Nc1cc(Cl)ccc1O (stereo not given)	SENP1 FRET inh 37
CCCCCNC(=O)C(c1cccc2ccccc12)n1c(=O)c(-c2ccco2)nc2ccccc21 (stereo not given)	HNF4A DNA FP 40 (no result: SUMO HTRF inh, Rpn11 block, TPT1 inh)
Nc1c(C(=O)NCc2ccco2)c2nc3ccccc3nc2n1CCc1ccccc1	SUMO HTRF inh 99 (no result: TPT1 inh)
O=C(NCCc1ccccc1)c1ccc2c(c1)OCCCO2	none
Cc1cc(=O)oc2cc(NC(=O)COc3ccccc3[N+](=O)[O-])ccc12	CSN inh 71 (no result: SUMO HTRF inh, TPT1 inh)
O=C(CN(CC1CCCO1)C(=O)CCC(=O)Nc1ccccn1)NCC1CCCO1 (stereo not given)	none
N#Cc1c2ccc(OCC(N)=O)cc2n2ccccc12	SUMO HTRF inh 61.5
Cc1ccc(-n2cc3c(-c4cccc(Br)c4)nnc(C)c3n2)cc1	none (not shown: Rpn11 block)
CCCCCCCC(=O)N/N=C(\C)c1cccnc1	CSN inh 58
COc1cccc2c1C(=O)c1c(O)c3c(c(O)c1C2=O)C[C@@](O)(C(=O)CO)C[C@@H]3O[C@H]1C[C@H](N)[C@H](O)[C@H](C)O1	SENP1 FRET inh 97
COc1ccc(Cn2c(CCC(=O)Nc3ccccc3OC)nc3cccnc32)cc1	none
CC1CN=C(N(C(=O)Nc2ccccc2)C(C)C)S1 (stereo not given)	none
Cc1cc(NC(=O)/C(C#N)=C\c2ccc(-c3ccc(SC(F)F)cc3)o2)n(-c2ccccc2)n1	CSN inh 81 (not shown: SUMO HTRF inh, Rpn11 block, TPT1 inh)
O=C(COc1ccccc1[N+](=O)[O-])Nc1ccc2oc(=O)ccc2c1	none
COc1cc(/C=C2\SC(c3ccccc3)=NC2=O)cc(Cl)c1O	none (no result: TPT1 inh)
O=C(Nc1ccc(OCC(=O)N2CCOCC2)cc1)c1cncc(Br)c1	CSN inh 80
Cc1cccc2cc3c(N)c(C(=O)Nc4ccc(N5CCOCC5)cc4)sc3nc12	SENP1 FRET inh 65
N#C/C(=C\c1cn(Cc2ccc(F)cc2)c2ccccc12)C(=O)NCc1ccco1	SUMO HTRF inh 51.4
COc1ccc(-c2cc3nc4ccccc4n3c(N)c2C#N)cc1	SUMO HTRF inh 57
Cc1cccc(C)c1NC(=O)C(c1ccnc2ccccc12)n1c(=O)c(-c2ccco2)nc2ccccc21 (stereo not given)	HNF4A DNA FP 44 (no result: SUMO HTRF inh, Rpn11 block, TPT1 inh)
C=CC(=O)Nc1cccc(Oc2ccnc3[nH]ccc23)c1	Rpn11 block active, CSN inh 122 (no result: SUMO HTRF inh, TPT1 inh)
C#CCOCCOCCOCCNc1nc(N2CCN(C(=O)CCCCCCCCCCNC(=O)[C@H]([C@@H](C)CC)n3cc(CCCCN=C(N)N)nn3)CC2)nc(N2CCN(C(=O)CCCCCCCCCCNC(=O)[C@H](CO)n3cc(CCCCCN)nn3)CC2)n1	Rpn11 block active, CSN inh 106 (no result: SUMO HTRF inh)
CC(OC(=O)c1cccc(Cl)c1)C(=O)NC1CCCCC1C (stereo not given)	CSN inh 57
Cc1cccc(NC(=O)/C(C#N)=C/c2cn(CC(=O)NCc3ccco3)c3ccccc23)c1C	SUMO HTRF inh 57.7
Cc1cc(/C=C\c2ccc3cc(N(C)C)ccc3[n+]2C)c(C)n1-c1ccccc1	Rpn11 block active (no result: SUMO HTRF inh)
O=c1[nH]c(-c2cccnc2)nc2sc(-c3ccccc3)cc12	none
Cc1cc2nc(-c3cccc(Br)c3)c(CC(C)(C)C)n2c(C)c1Br	CSN inh 132 (no result: SUMO HTRF inh, TPT1 inh)
COc1cc(C(=O)N/N=C/c2cc([N+](=O)[O-])cs2)cc(OC)c1OC	SUMO HTRF inh 68
Cc1ccc2nnc(Cl)n2n1	none
O=C(Cn1cccc1)N1CCN(C(c2ccccc2)c2ccccc2)CC1	none
C#CC[N+](C)(C)CC#Cc1ccc(Cl)cc1	none
CN(C)S(=O)(=O)Nc1ccc2c(c1)Cc1ccccc1-2	none
COc1cccc(/C=N/Nc2nn3cnnc3c3ccccc23)c1O	SENP1 FRET inh 55
COc1ccc(CCN(C)C(=O)c2cc(S(=O)(=O)NCc3ccccc3)ccc2C)cc1OC	none (no result: SUMO HTRF inh)
CC(=O)NC(CC(=O)O)c1ccccc1 (stereo not given)	none
CCC1=NNc2cccc3c(OC)ccc1c23	SUMO HTRF inh 59.3 (no result: Rpn11 block, SENP1 FRET inh, HNF4A DNA FP, CSN inh)
Nc1ccc2nc(-c3ccccc3)sc2c1	SUMO HTRF inh 57
O=c1oc2ccccc2cc1-c1nc2ccccc2o1	SUMO HTRF inh inconclusive
Cc1ccc2nc(SCC(=O)c3cc(C)n(C)c3C)[nH]c2c1	none
CC1=NN(c2ccc(Br)cc2)C(=O)/C1=C/c1ccc(-c2ccccc2C(=O)O)o1	none
CCOC(=O)C1CCCN(C2=NC(=O)/C(=C/c3ccc(OC)cc3)S2)C1 (stereo not given)	none
COc1ccc(-c2nn(-c3ccccc3)cc2C=O)cc1[N+](=O)[O-]	none
CCOC(=O)N1CCN(C(=O)c2cc(OCC)c(OCC)c(OCC)c2)CC1	none
CCOCC(=O)Nc1nc(C)cc(C)n1	SUMO HTRF inh 69
COc1ccc(C2CC(c3ccc(F)cc3)=NN2c2ccccc2)cc1OC (stereo not given)	Rpn11 block active
CCN1C(=O)S/C(=C/c2ccc(Sc3nc4ccccc4[nH]3)o2)C1=O	HNF4A DNA FP 102
CCCCNC(=O)c1cc(-c2ccccc2)sc1N	none (no result: SUMO HTRF inh, Rpn11 block, TPT1 inh)
Cc1onc(C(N)=O)c1C(=O)Nc1ncc(C(F)(F)F)cc1Cl	none
Cc1c(Cl)cccc1NC(=S)Nc1ccc2[nH]c(=O)[nH]c2c1	HNF4A DNA FP 39

Bioassay records deposited in PubChem by several laboratories.
